# T cruzi growth-1: inhibitors of T. cruzi proliferation; T. cruzi beta-gal in NIH3T3, GalScreen luminescence, 90 h; inhibition, % at 8.34 µM; actives 5.9% (n = 77,000);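 active = mean inhibition above about 93%, with at least 55% of replicates each passing it, limit read from the data, passing the limit was not always enough; inconclusive = only one of those two conditions holds; inactive = neither condition holds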
# KDM4C inh: inhibitors of human demethylase GASC-1 KDM4C; Q9H3R0; GST-KDM4C 2-372, H3K9me3 peptide, LANCE TR-FRET; inhibition, % at 12.5 µM; actives 0.15% (n = 96,000); AID 720574;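 active = mean replicate inhibition above about 25%, with at least 55% of replicates also reaching it, limit read from the data, passing the limit was not always enough; inconclusive = only one of those two conditions met; inactive = neither condition met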
#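 Material: GST-tagged GASC-1 (JMJD2C) catalytic fragment, aa 2-372. Input: enzyme final amount 10 nM. Medium: HEPES buffer, pH 7.5, plus ascorbate. Reagent: H3K9me3 peptide substrate, Fe(II), 2-oxoglutarate. Doses: single dose. Times: reaction 30 min RT, detection step 1 h RT. Measured by: LANCE TR-FRET. Evaluation: Fall in 671/618 emission ratio as inhibition.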
# IDH1 mut inh: inhibitors of human IDH1 R132H | O75874 | IDH1 R132H reductase, diaphorase/resazurin fluorescence, 60 min | inhibition, % at 10 µM | actives 0.18% (n = 70,000) | AID 624101; in the data active = inhibition above about 34%; inconclusive = no clear call, values can overlap the other calls; inactive = below about 11%;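 also: 0% = DMSO and 100% = no enzyme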
# Target sequence (O75874 whole entry R132H): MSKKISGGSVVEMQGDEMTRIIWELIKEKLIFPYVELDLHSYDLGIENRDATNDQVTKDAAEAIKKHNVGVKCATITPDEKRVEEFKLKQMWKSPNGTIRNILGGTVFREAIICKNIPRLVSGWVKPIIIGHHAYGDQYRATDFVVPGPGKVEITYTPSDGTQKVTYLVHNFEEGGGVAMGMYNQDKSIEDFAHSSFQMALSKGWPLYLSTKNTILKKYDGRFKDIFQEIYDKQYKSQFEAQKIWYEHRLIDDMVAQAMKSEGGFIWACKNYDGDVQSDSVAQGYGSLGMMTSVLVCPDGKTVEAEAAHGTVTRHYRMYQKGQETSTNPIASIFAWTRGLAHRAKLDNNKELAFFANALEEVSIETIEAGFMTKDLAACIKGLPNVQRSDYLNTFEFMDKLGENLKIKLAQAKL
# Pf Dd2 growth: P. falciparum Dd2 growth inhibition. actives 2.3% (n = 94,000). AID 1159554. SYBR Green, 72 h; stronger effect = lower value. activity change, % at 10 µM; in the data active = activity change below about -80%; inconclusive = no clear call, values can overlap the other calls
# T cruzi growth-2: inhibitors of T. cruzi proliferation | shares compounds with T cruzi growth-1 | T. cruzi beta-gal in NIH3T3, GalScreen luminescence, 90 h | inhibition, % at 8.35 µM | actives 72% (n = 5,600) | AID 651739;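 active = mean replicate inhibition above about 95% and at least 55% of replicates individually reaching it, limit read from the data; inconclusive = only one of the two criteria is met; inactive = neither criterion is met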
# T cruzi growth-3: blocks T. cruzi growth in NIH3T3 host cells; shares compounds with T cruzi growth-1; T. cruzi beta-gal in NIH3T3, GalScreen luminescence, 90 h; inhibition, % at 2.09 µM; actives 21% (n = 5,600);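 active = mean inhibition above about 95%, with at least 55% of replicates also reaching it, limit read from the data; inconclusive = meets just one of the two conditions; inactive = meets neither condition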;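 also: plate controls were neutral control median for no effect and positive control median for full effect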
# 3T3 cytotox: cytotoxicity in mouse NIH/3T3 fibroblasts; shares compounds with T cruzi growth-1; NIH/3T3 viability, CellTiter-Glo ATP luminescence, 90 h; cytotoxicity (signal decrease), % at 8.35 µM; actives 14% (n = 5,600);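 active = mean signal decrease across replicates above about 35% based on untreated-well scatter, with enough replicates individually passing, limit read from the data; inconclusive = no rule stated though some were filed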;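 also: 0% = median of neutral control wells and 100% = median of positive control wells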
# 3T3 cytotox 2: NIH/3T3 (mouse) viability loss. shares compounds with T cruzi growth-1. NIH/3T3 viability, CellTiter-Glo ATP luminescence, 90 h. inhibition, % at 24.9 µM. actives 56% (n = 5,600);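 active = mean loss of cell viability signal at or above a set limit, and enough replicates individually reaching it; inconclusive = meets only the mean limit or only the replicate share; inactive = meets neither condition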;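 also: 0% = median of neutral control wells and 100% = median of positive control wells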
# The depositor's hits bear a star; u = inconclusive; x = no result shown. Sampled rows, rich in hits. Any-hit rate of the full collection: about 5.8%.
SMILES,T cruzi growth-1,KDM4C inh,IDH1 mut inh,Pf Dd2 growth,T cruzi growth-2,T cruzi growth-3,3T3 cytotox,3T3 cytotox 2
Cc1ccc(S(=O)(=O)Nc2ccc3c(c2)C(=O)N([C@@H](C)CO)C[C@@H](C)[C@@H](CN(C)C(=O)Nc2ccc(F)cc2)OCCCC[C@@H](C)O3)cc1,105*,-1,1,-77,104*,64,-3,-16
C[C@H]1CN([C@@H](C)CO)S(=O)(=O)c2ccc(C#CCC3CCCC3)cc2O[C@@H]1CN(C)C(=O)CC1CC1,121*,x,0,-66,103*,113*,-22,105*
COc1cc(C2OCC3C(c4cc(OC)c5c(c4)OCO5)OCC23)cc(OC)c1OC (centres undefined),x,x,0,x,x,x,x,x
COCCNC(=O)C[C@H]1CC[C@@H]2[C@H](COC[C@@H](O)CN2Cc2cccc(-c3ccncc3)c2)O1,109*,0,x,9,92,87,-3,3
C[C@H](CO)N1C[C@H](C)[C@@H](CN(C)C(=O)[C@@H]2CCCN2C)OCc2ccccc2-c2c(n(C)c3ccccc23)C1=O,55,-1,x,-22,x,x,x,x
OC[C@@H]1[C@H](c2ccc(-c3ccc(F)cc3)cc2)[C@H]2CN(Cc3ccccn3)CCCCN12,99*,0,x,-21,107*,92,31,108*
COC(=O)C[C@H]1C=C[C@H](NS(=O)(=O)c2ccc(OC)cc2)[C@H](CO)O1,29,-2,0,9,x,x,x,x
CN(C)CC(=O)N1[C@@H]2Cn3c(ccc(-c4ccncc4)c3=O)[C@H]1[C@@H](C(=O)NC1CCC1)[C@@H]2CO,18,0,x,11,x,x,x,x
C[C@H](CO)N1C[C@H](C)[C@@H](CN(C)Cc2ccc(Oc3ccccc3)cc2)Oc2ncc(-c3ccncc3)cc2C1=O,109*,4,0,-73,111*,75,28,105*
COC(=O)C[C@H]1CC[C@H]2[C@@H](COC[C@H](O)CN2C(=O)Nc2cccc(F)c2)O1,-15,-1,x,-16,x,x,x,x
C[C@@H]1CN([C@H](C)CO)S(=O)(=O)c2ccc(-c3cncnc3)cc2O[C@H]1CN(C)Cc1ccccc1,u,2,0,-34,91,64,52*,68*
COc1ccc(S(=O)(=O)N2C[C@H](O)COC[C@H]3O[C@@H](CC(=O)N[C@H]4CCN(Cc5ccccc5)C4)CC[C@@H]32)cc1,u,-2,x,x,84,40,-17,-1
C[C@H](CO)N1C[C@H](C)[C@@H](CN(C)Cc2ccccc2)OCCCC[C@H](C)Oc2ccc(NS(C)(=O)=O)cc2C1=O,99*,1,3,-12,11,11,-8,-1
CCS(=O)(=O)N1CC2(C1)[C@H](c1ccccc1)[C@@H](CO)N2Cc1ccccn1,x,-2,x,-7,x,x,x,x
O=S(=O)(c1ccccc1)N1CCCCN2[C@@H](CO)[C@H](c3ccc(-c4ccccc4F)cc3)[C@@H]2C1,105*,-1,x,5,104*,74,31,106*
COc1cccc(S(=O)(=O)N(C)C[C@H]2Oc3ncc(C#CCC(C)C)cc3C(=O)N([C@H](C)CO)C[C@@H]2C)c1,102*,-6,x,-63,106*,79,11,60*
C[C@@H]1CN([C@H](C)CO)C(=O)c2cc(N(C)C)ccc2O[C@H]1CN(C)Cc1ccc(C(=O)Nc2ccccc2N)cc1,95,2,x,-34,x,x,x,x
C[C@@H]1CCCCO[C@@H](CN(C)CC2CCCCC2)[C@@H](C)CN([C@@H](C)CO)C(=O)c2cc(NC(=O)Nc3ccc(C(F)(F)F)cc3)ccc2O1,99*,x,x,-53,u,112*,122*,103*
CCCNC(=O)Nc1ccc2c(c1)C(=O)N(C)C[C@H](OC)[C@H](C)CN(C(=O)C1CC1)[C@H](C)CO2,x,1,0,x,x,x,x,x
COc1ccc(CN(C)C[C@@H]2OCCCC[C@@H](C)Oc3ccc(NC(=O)Nc4cccc5ccccc45)cc3C(=O)N([C@@H](C)CO)C[C@@H]2C)cc1,94,-1,0,-32,x,x,x,x
COc1ccccc1S(=O)(=O)N(C)C[C@H]1Oc2cc(/C=C/c3ccccc3)ccc2S(=O)(=O)N([C@H](C)CO)C[C@@H]1C,131*,38*,0,-88*,106*,97*,18,25*
Cc1noc(C)c1NC(=O)N(C)C[C@@H]1OCc2cn(nn2)CCCC(=O)N([C@H](C)CO)C[C@@H]1C,u,-1,-1,1,16,-2,-3,-12
C[C@H]1CN([C@@H](C)CO)S(=O)(=O)c2ccc(C3=CCCCC3)cc2O[C@H]1CN(C)Cc1ccccc1,120*,0,0,-53,91,93,68*,105*
Cc1ccccc1S(=O)(=O)N(C)C[C@H]1OCc2ccccc2-c2c(n(C)c3ccccc23)C(=O)N([C@@H](C)CO)C[C@@H]1C,u,-5,x,-85*,101*,84,10,u
CCc1csc(N2[C@@H](C#N)[C@H](c3ccc(C#Cc4ccc(F)cc4)cc3)[C@@H]2CO)n1,106*,-5,x,-52,97*,110*,-29,21
N#C[C@@H]1[C@@H](c2ccc(-c3ccccc3F)cc2)[C@H](CO)N1C(=O)Cc1ccccc1,63,0,x,9,x,x,x,x
Cc1ccc(S(=O)(=O)Nc2ccc3c(c2)C(=O)N([C@@H](C)CO)C[C@H](C)[C@@H](CN(C)S(=O)(=O)c2ccccc2)OCCCC[C@H](C)O3)cc1,102*,0,x,-64,109*,78,7,-7
C[C@H]1CCCCO[C@H](CN(C)Cc2ccc(C(F)(F)F)cc2)[C@@H](C)CN([C@@H](C)CO)C(=O)c2cc(NC(=O)c3ccncc3)ccc2O1,98*,0,x,-61,103*,31,3,106*
COc1ccc(CN(C)C[C@@H]2OCCCC[C@H](C)Oc3ccc(NC(=O)c4ccccc4)cc3C(=O)N([C@H](C)CO)C[C@@H]2C)cc1,61,-3,x,-36,x,x,x,x
CO[C@H]1CN(C)C(=O)c2cc(NC(=O)Nc3cc(F)ccc3F)ccc2OC[C@H](C)N(C)C[C@@H]1C,-39,1,0,-22,x,x,x,x

# Screening results (PubChem)
